# Results published in publication PMC5437736 (Molecular Therapy. Methods & Clinical Development, 2017).
# Non-standard residues stand in square brackets, D forms with d. No end group written: not given here. Dmt = Cc1cc(O)cc(C)c1C[C@H](N)C(=O)O; Orn = NCCC[C@H](N)C(=O)O
# Experiments:
# HeLa 705 cells [1] = experiment: WST-1 cell proliferation/viability assay; format: cell-based, human; details: 20% DMSO in complete growth medium, 24 hr, positive control
# Summary of the method: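 Cells seeded at 7 × 10³ per well 24 hr ahead, then exposed 24 hr to peptide at several concentrations in complete medium. WST-1 added at 1:10 final dilution after 20 hr and incubated 4 hr. Plate shaken 1 min; formazan read at 450 nm against 650 nm reference. Controls: 20% DMSO (v/v) for 24 hr and H2O2 at two levels. Mean of at least three experiments with SD.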
# [2] = Solubility in MilliQ water; format: physicochemical; details: compared with unlabelled peptide
# HeLa 705 cells [3] = experiment: Subcellular uptake by spectrofluorometry after isolation of mitochondria; format: cell-based, human; details: 5 μM, 24 hr; for compartment of main accumulation: membranes, cytosol, mitochondria fractions
# Summary of the method: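 HeLa 705 cells grown in flasks for 24 hr, treated 24 hr with fluorescein-labelled peptide, then scraped at about 90% confluence. Reagent-based kit with differential centrifugation (700 × g 10 min, then 12,000 × g 15 min, 4°C) gave membrane, cytosol and mitochondrial fractions. Fluorescein read at […] and normalised to untreated cells. Mean ± SD of three experiments; one-way ANOVA.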
# different cell lines = details: high concentration (100 μM); cited from earlier work
# [4] = test system: mitochondrial membrane potential in HeLa 705 cells; experiment: Mitochondrial membrane potential; format: cell-based, human; details: 5 μM peptide 24 hr, TMRE fluorescence, n = 3; for mitochondrial membrane potential (Δψm) with H2O2 (oxidative stress): H2O2 200 μM for 2 hr
# Summary of the method: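 HeLa 705 cells seeded 24 hr ahead and treated 24 hr with peptide. In the stress arm, a 2 hr H2O2 exposure preceded the 24 hr incubation at 37°C, 5% CO2. TMRE added at 400 nM final for 30 min in the dark, then PBS wash and 0.2% BSA in PBS. Read at ex 549/em 575 nm, as percent of untreated cells or untreated + H2O2. FCCP and H2O2 served as controls. Mean ± SD of three experiments; one-way ANOVA.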
# [5] = read-out: EC50 of the hydroxyl radical scavenging reaction; cited from earlier work
# [6] = test system: mitochondrial superoxide in HeLa 705 cells; experiment: Superoxide anion scavenging assay; format: cell-based, human; details: 5 μM, 24 hr, MitoSOX fluorescence, mean of three experiments
# Summary of the method: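 HeLa 705 cells seeded at 7 × 10³ per well, recovered 24 hr, then exposed to peptide for 24 hr. MitoSOX Red working solution in HBSS/Ca/Mg added for 10 min at 37°C, 5% CO2, in the dark. Cells washed with 0.2% BSA in PBS and read at ex 510/em 580 nm. Signal normalised to antimycin A-treated cells or to a reference peptide. Mean ± SD of three experiments.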
# Dynamic light scattering = format: physicochemical; details: MilliQ H2O or cell culture media, 5 μM
# Summary of the method: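 Test compound dissolved either in DMEM with 10% FBS or in MilliQ water adjusted to pH 7.4. Dynamic light scattering gave hydrodynamic mean diameter and zeta potential. Data plotted as size distribution by intensity.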
# HeLa 705 cells [7] = experiment: Fluorescence microscopy, cellular uptake and localization; format: cell-based, human; details: carboxyfluorescein-labelled peptide 5 μM, 4 hr, 200 nM TMRE
# Summary of the method: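 HeLa 705 cells given carboxyfluorescein-labelled peptides for 4 hr; untreated cells got fresh medium in parallel. Mitochondria stained with 200 nM TMRE (20 min at 37°C per methods; added 30 min pre-imaging per legend) and nuclei with Hoechst 33342 (10 min). Inverted fluorescence microscope with 10×/40× dry and 63× oil objectives, held at 36 ± 1°C. Excitation/emission: Hoechst 346/497 nm, FAM 494/519 nm, TMRE 535/575 nm.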
# cells = details: 1-hr treatment with 1 mM of GSH; cited from earlier work
compound,measurement,setting,value
C[S+](C)[O-] [DMSO],cell viability,HeLa 705 cells [1],approximately 20%
FAM-D-Arg-Dmt-Orn-Phe-NH2 [FAM-mtCPP1],effect of the carboxyfluorescein moiety on solubility,[2],did not decrease the solubility
same,increase in cytosol fraction between FAM-UPF25 and FAM-mtCPP1,"HeLa 705 cells [3]; carboxyfluorescein F.I., direction not given",2 fold
FAM-D-Arg-Dmt-Orn-Phe-Tyr(Me)-Glu-Cys-Gly-NH2 [FAM-mtgCPP],effect of the carboxyfluorescein moiety on solubility,[2],did not decrease the solubility
same,presence in membranes fraction,HeLa 705 cells [3]; carboxyfluorescein F.I.,same extent as FAM-mtCPP1
same,compartment of main accumulation,HeLa 705 cells [3],mainly accumulated in the mitochondria
FAM-Tyr(Me)-Glu-Cys-Gly-NH2 [FAM-UPF25],effect of the carboxyfluorescein moiety on solubility,[2],slightly decreased
same,compartment of main accumulation,HeLa 705 cells [3],mainly accumulates in membranes
Y(Me)ECG-NH2 (N-terminus assumed; SMILES COc1ccc(C[C@H](N)C(=O)N[C@@H](CCC(=O)O)C(=O)N[C@@H](CS)C(=O)NCC(N)=O)cc1) [UPF25],effect on viability of different cell lines,different cell lines,did not affect the viability
same,mitochondrial membrane potential (Δψm) without H2O2,[4],decreased
same,mitochondrial membrane potential (Δψm) with H2O2 (oxidative stress),[4],partially rescue
same,EC50,[5],~30 nM
[dR][Dmt][Orn]FY(Me)ECG-NH2 (N-terminus assumed; SMILES COc1ccc(C[C@H](NC(=O)[C@H](Cc2ccccc2)NC(=O)[C@H](CCCN)NC(=O)[C@H](Cc2c(C)cc(O)cc2C)NC(=O)[C@H](N)CCCNC(=N)N)C(=O)N[C@@H](CCC(=O)O)C(=O)N[C@@H](CS)C(=O)NCC(N)=O)cc1) [mtgCPP],improvement of superoxide anion scavenging ability compared with UPF25,[6],3 fold
same,improvement of superoxide anion scavenging ability compared with mtCPP1,[6],2 fold
same,mitochondrial membrane potential (Δψm) with H2O2 (oxidative stress),[4],close to the healthy situation
same,aggregation (from DLS size),Dynamic light scattering,forming aggregates
same,mitochondrial localization (merge with TMRE),HeLa 705 cells [7],partially targets the mitochondria
glutathione [GSH],uptake of GSH in cells,cells,≈ 1.5 μM
